Compound activity deposited in PubChem BioAssay by Johns Hopkins Ion Channel Center.
MrgX1 ag: activates human MrgX1 receptor signaling; Q96LB2; 310,000 tested, 0.44% active; MrgX1-HEK293 cells, Fluo-4 calcium fluorescence, agonist mode; active compounds read high; B-score at 10 µM;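 active = calcium response B-score plate-corrected fluorescence ratio at least 3 library SD, with starting fluorescence B-score inside 5 SD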
Target sequence (Q96LB2 whole entry, looked up): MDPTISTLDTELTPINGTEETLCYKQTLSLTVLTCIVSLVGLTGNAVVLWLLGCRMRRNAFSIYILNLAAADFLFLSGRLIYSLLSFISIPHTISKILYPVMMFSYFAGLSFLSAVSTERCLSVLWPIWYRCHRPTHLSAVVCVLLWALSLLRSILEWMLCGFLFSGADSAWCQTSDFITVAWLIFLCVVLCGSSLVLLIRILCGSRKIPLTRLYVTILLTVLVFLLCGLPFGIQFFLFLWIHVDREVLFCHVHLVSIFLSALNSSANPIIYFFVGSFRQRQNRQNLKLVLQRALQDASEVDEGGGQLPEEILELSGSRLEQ
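System: HEK293 cells stably expressing human MrgX1 receptor; Dosing: test compound in the initial addition of three; Schedule: overnight plating, then 30 min 37 °C plus 30 min room-temperature dye loading; Detection: kinetic calcium dye fluorescence, Fluo-4 NW; Controls: per-plate positive and negative controls for Z′ factor.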
MrgX1 antag: blocks BAM8-22 activation of human MrgX1 receptor; MRGX1-HEK293 calcium flux, Fluo-4, BAM8-22 antagonism; active compounds read low; 310,000 tested, 1.3% active; AID 588676; B-score at 10 µM; Q96LB2;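 active = calcium-response B-score plate-corrected more than 3 library SD below zero, starting fluorescence within 5 deviations, no agonist response on first addition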;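 also: peak minus trough fluorescence over baseline after final BAM8-22 challenge near maximal dose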
RGS4 block: human RGS4 inhibition; B-score at 10 µM; AID 463165; HEK293 M3R/RGS4 inducible, Fluo-4 calcium flux; active compounds read high; triggered by carbachol at its EC20; 310,000 tested, 0.45% active;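 active = B-score, a plate-corrected calcium signal, over three deviations above library mean, with baseline fluorescence within five deviations of library mean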;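 also: RGS4 expression induced by doxycycline in cells with stable M3 receptor; B-score is computed from the integrated fluorescence ratio over baseline after carbachol; higher B-score means a larger calcium signal and so more RGS4 inhibition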
Target sequence (P49798 whole entry, looked up): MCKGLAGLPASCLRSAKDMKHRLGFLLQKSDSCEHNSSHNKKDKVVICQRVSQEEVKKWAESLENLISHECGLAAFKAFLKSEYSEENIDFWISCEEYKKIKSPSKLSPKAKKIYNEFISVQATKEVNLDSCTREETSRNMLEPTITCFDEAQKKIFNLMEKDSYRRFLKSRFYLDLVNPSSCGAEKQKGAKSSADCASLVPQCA
MrgX1 allo act: allosterically activates human MrgX1 receptor signaling | MrgX1-HEK293, Fluo-4 calcium flux, FDSS; active compounds read high | AID 588675 | 310,000 tested, 0.63% active | B-score at 10 µM | Q96LB2;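 active = plate-corrected calcium response at least 3 library SD above typical, normal starting fluorescence, not activating the receptor alone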;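 also: compound read alongside a low EC10 to EC30 dose of BAM8-22 agonist; peak minus trough fluorescence over baseline measured at the second addition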
RGS4 act: potentiators or activators of RGS4; HEK293 M3R/inducible RGS4, carbachol calcium flux Fluo4; active compounds read low; B-score at 10 µM; 310,000 tested, 0.92% active; AID 463111;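 active = B-score of the integrated calcium signal more than 4 SD below the library mean, with starting fluorescence not abnormally high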;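 also: negative B-score means reduced calcium response which marks RGS4 activation or potentiation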
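test system = M3R-expressing HEK293 line, RGS4 induced by doxycycline | probe or stimulus = carbachol at ECmax as muscarinic agonist stimulus | timing = dye loading 30 min 37 °C, buffer rest 30 min RT | signal = calcium dye Fluo4 fluorescence | evaluation = B score from integrated fluorescence ratio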
RGS4 inh valid: RGS4 inhibitor validation. AID 492999. calcium response, % at 10 µM. 1,700 tested, 65% active. HEK293 M3R/RGS4, carbachol calcium Fluo-4 fluorescence; carbachol added at its EC20; 0 = buffer wells, 100 = carbachol control. shares compounds with RGS4 block;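 active = duplicate-averaged calcium response above the buffer-only control mean plus 5 SD of those controls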;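 also: integrated fluorescence ratio F max minus min over baseline F0; higher response in RGS4-induced cells means RGS4 inhibition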
RGS4 uninduced: non-induced cell nonspecific activity of RGS4 inhibitors. shares compounds with RGS4 block. HEK293 M3R non-induced, carbachol calcium Fluo-4; submaximal (EC20) carbachol stimulus; buffer wells 0%, carbachol control wells 100%. activity (percent), % at 10 µM. 1,900 tested, 20% active; call rule not given here;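 also: RGS4 induction absent so cells express M3R without RGS4; higher means more calcium signal and flags a non-specific hit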
M3R basal Ca ctr: signal in non-induced cells without carbachol, RGS4 inhibitor counter-screen; shares compounds with RGS4 block; HEK293 M3R/RGS4 non-induced, Fluo-4 calcium, no carbachol; normalised: buffer wells 0%, carbachol wells 100%; calcium response (agonist-mode artifact), % at 10 µM; 1,900 tested, 22% active; AID 493001;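 active = duplicate-averaged calcium rise in uninduced cells above buffer wells' mean plus 5 SD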
Active calls of the source: *; i = inactive; . = no result given. Sampled rows, rich in hits. Any-hit rate of the full collection: about 3.5%.

SMILES	MrgX1 ag	MrgX1 antag	RGS4 block	MrgX1 allo act	RGS4 act	RGS4 inh valid	RGS4 uninduced	M3R basal Ca ctr
Cc1ccc(C)c(/C=C2\CCn3c2nc2cc(C(=O)O)ccc2c3=O)c1	i	i	i	i	i	i	i	i
Cc1ccc(-n2nc3c(SCCN4CCOCC4)nnc(C)c3c2C)cc1	i	i	i	i	i	.	.	.
NC(=O)c1cc2c(s1)-c1cc(Cl)ccc1SC2	i	i	5.9*	i	i	18%*	i	i
Cc1cc(C(=O)OCC(=O)NCc2ccco2)c(C)o1	i	i	i	i	i	.	.	.
COc1cccc(Cn2c(=O)c3[nH]cnc3n(-c3ccccc3C)c2=O)c1	i	i	i	i	i	.	i	i
COc1ccc(-n2c(SCC(=O)NCC3CCCO3)nc3c([nH]c4ccccc43)c2=O)cc1 (centres undefined)	i	i	i	i	i	.	.	.
O=C(c1ccc(COCC(F)(F)F)o1)N1CCCCCC1	i	i	i	i	i	.	38%*	i
Cc1cc(C)n(-c2cc(C(C)(C)C)nc3c(-c4ccc(Cl)cc4)cnn23)n1	i	i	8.6*	i	i	33%*	i	i
COc1ccc(S(=O)(=O)N2CCN(c3ccc4nnc(-c5ccc(F)cc5)n4n3)CC2)cc1	i	i	i	i	i	.	32%*	i
C=CCNC(=O)/C(C#N)=C/c1ccc(OS(=O)(=O)c2ccc(C)cc2)c(OC)c1	i	i	4.8*	i	i	14%*	i	i
O=C(N/N=C/c1ccco1)C1CCCC1	i	i	i	i	i	.	.	.
O=C1COc2ccc(C(=O)c3ccccc3C(=O)NCc3ccccc3)cc2N1	i	i	i	i	i	.	.	.
COc1ccc(CN(C(=O)CSc2nnc(-c3ccc(F)cc3)o2)c2ccc(F)cc2)cc1	i	i	i	i	i	.	.	.
CCc1nc2ccc(C(=O)N3CCN(c4ccccc4)CC3)cc2nc1CC	i	i	i	i	i	.	.	.
CN1C(=O)S/C(=C\c2ccccc2OCc2ccc(C(=O)O)cc2)C1=O	i	i	6.2*	i	i	14%*	i	i
Cc1cc2cc(C)c(NCCNC(=O)c3ccccc3)nc2cc1C	i	i	i	i	i	i	i	i
Cn1c2ccccc2n2c(=O)c(=O)n(CC(=O)N3CCCc4ccccc43)nc12	i	i	i	i	i	.	.	.
CC(Cc1cccs1)NC(=O)Nc1cccc(Cl)c1 (centres undefined)	i	i	i	i	i	.	.	.
CCOC(=O)COc1ccccc1/C=C\[N+](=O)[O-]	i	i	19*	i	i	70%*	i	11%*
O=c1c2ccccc2nc2c3ccccc3c(NCc3ccco3)nn12	i	i	4.9*	i	i	i	i	i
S=C(Nc1ccccc1)Nc1nc2ccccc2n1CCOc1ccc(Cl)cc1	i	i	6.2*	i	i	16%*	34%*	i
COc1ccc(-c2sc3ccccc3c2C#CCCO)cc1	i	i	4.9*	i	i	9.0%*	i	i
COc1ccc(O[C@H]2C=C[C@@H](c3ccccc3)O[C@@H]2COC(=O)CC/C(C)=N/O[C@@H](C)c2cc(-c3c(C)cc(C)cc3C)no2)cc1	.	.	i	.	i	.	.	.
COc1ccc(C(C(=O)NC2CCCCC2)N(C(=O)Cc2c[nH]c3ccccc23)c2ccccc2C)cc1OC (centres undefined)	i	i	i	i	i	i	i	i
O=[N+]([O-])c1cc(Cl)c(O)c2ncccc12	.	.	6.7*	.	i	12%*	i	i
SMILES	MrgX1 ag	MrgX1 antag	RGS4 block	MrgX1 allo act	RGS4 act	RGS4 inh valid	RGS4 uninduced	M3R basal Ca ctr
Cc1nnsc1S(=O)(=O)Cc1ccccc1C(F)(F)F	i	i	i	i	i	.	.	.
O=C(c1ccco1)N1CCCC(c2nc3c(nnn3Cc3ccc(F)cc3)c(=O)[nH]2)C1 (centres undefined)	i	i	i	i	i	.	.	.
CCOC(=O)/C(=C\c1cn(C)c2ccccc12)[N+](=O)[O-]	i	-4.6*	5.8*	i	i	34%*	i	20%*
CCOc1ccccc1NC(=O)CN(c1ccc(C)cc1)S(=O)(=O)c1c(C)n[nH]c1C	i	i	i	i	i	.	.	.
CCOC(=O)C1=C(c2ccccc2)NC(N)=NC1c1ccc(OCc2ccc(Cl)cc2)c(OC)c1 (centres undefined)	i	i	8.9*	i	i	32%*	i	34%*
CC(=O)c1ccccc1NC(=O)c1ccc(N2CCCC2=O)cc1	i	i	i	i	i	.	.	.
CCC1(CC)Cc2ccccc2-c2nc(NCCCO)[nH]c(=O)c21	i	i	37*	i	i	71%*	53%*	7.5%*
O=C(O)CCC(=O)Nc1sc2c(c1C(=O)Nc1ccccc1)CCCCC2	i	i	5.5*	i	i	7.0%*	64%*	i
COc1ccc(C)cc1-n1nnnc1SCC(=O)Nc1cc(C)on1	i	i	i	i	i	.	.	.
Cc1ccc(C(=O)/C=C\C(=O)c2ccc(C)cc2)cc1	i	i	i	i	i	i	i	i
COC(=O)c1c(NC(=O)CS(=O)(=O)c2ccccc2)sc(C)c1C	i	i	i	i	i	.	.	.
O=C(CC1C(=O)NCCN1C(=O)Nc1ccccc1)Nc1ccc(F)cc1 (centres undefined)	i	i	i	i	i	.	i	i
COc1ccc(C(C[N+](=O)[O-])c2c(-c3ccccc3)cc3ccccn23)cc1OC (centres undefined)	55*	i	13*	i	i	12%*	i	i
COc1ccccc1N1CCN(Cc2cn[nH]c2-c2ccc(F)cc2)CC1	i	i	i	i	i	i	50%*	i
Cc1ccc(C)c(S(=O)(=O)N2CCCC2CNC(=O)C(=O)NCc2ccccn2)c1 (centres undefined)	i	i	i	i	i	.	.	.
CC(=O)Nc1ccc2c(c1)nc(CCNC(=O)c1ccco1)n2C	i	i	i	i	i	i	i	i
Cc1ccc(N=c2oc3cc(O)ccc3cc2C(N)=O)cc1	i	i	i	i	i	.	i	i
